Laboratory results reported in PMC6358270 (Toxicological Sciences, 2018).
“Also recorded” adds a separate entry of the source. Like-named read-outs stand apart in the source and are kept apart here.

How the values were obtained:
[1] = system: primary human hepatocytes; settings: ref Wolenski et al., 2017; cited from earlier work
[2] = ref Wolenski et al., 2017; cited from earlier work
HepG2 cells [3] = settings: ref Otieno et al., 2018, cited from earlier work; for effect on OCR / basal respiration: HepG2 cells
[4] = target: human BSEP ABC transporter (Homo sapiens, UniProt O95342); assay: BSEP vesicular transport inhibition Ki determination assay; assay type: biochemical
human BSEP ABC transporter, sequence (O95342 whole entry): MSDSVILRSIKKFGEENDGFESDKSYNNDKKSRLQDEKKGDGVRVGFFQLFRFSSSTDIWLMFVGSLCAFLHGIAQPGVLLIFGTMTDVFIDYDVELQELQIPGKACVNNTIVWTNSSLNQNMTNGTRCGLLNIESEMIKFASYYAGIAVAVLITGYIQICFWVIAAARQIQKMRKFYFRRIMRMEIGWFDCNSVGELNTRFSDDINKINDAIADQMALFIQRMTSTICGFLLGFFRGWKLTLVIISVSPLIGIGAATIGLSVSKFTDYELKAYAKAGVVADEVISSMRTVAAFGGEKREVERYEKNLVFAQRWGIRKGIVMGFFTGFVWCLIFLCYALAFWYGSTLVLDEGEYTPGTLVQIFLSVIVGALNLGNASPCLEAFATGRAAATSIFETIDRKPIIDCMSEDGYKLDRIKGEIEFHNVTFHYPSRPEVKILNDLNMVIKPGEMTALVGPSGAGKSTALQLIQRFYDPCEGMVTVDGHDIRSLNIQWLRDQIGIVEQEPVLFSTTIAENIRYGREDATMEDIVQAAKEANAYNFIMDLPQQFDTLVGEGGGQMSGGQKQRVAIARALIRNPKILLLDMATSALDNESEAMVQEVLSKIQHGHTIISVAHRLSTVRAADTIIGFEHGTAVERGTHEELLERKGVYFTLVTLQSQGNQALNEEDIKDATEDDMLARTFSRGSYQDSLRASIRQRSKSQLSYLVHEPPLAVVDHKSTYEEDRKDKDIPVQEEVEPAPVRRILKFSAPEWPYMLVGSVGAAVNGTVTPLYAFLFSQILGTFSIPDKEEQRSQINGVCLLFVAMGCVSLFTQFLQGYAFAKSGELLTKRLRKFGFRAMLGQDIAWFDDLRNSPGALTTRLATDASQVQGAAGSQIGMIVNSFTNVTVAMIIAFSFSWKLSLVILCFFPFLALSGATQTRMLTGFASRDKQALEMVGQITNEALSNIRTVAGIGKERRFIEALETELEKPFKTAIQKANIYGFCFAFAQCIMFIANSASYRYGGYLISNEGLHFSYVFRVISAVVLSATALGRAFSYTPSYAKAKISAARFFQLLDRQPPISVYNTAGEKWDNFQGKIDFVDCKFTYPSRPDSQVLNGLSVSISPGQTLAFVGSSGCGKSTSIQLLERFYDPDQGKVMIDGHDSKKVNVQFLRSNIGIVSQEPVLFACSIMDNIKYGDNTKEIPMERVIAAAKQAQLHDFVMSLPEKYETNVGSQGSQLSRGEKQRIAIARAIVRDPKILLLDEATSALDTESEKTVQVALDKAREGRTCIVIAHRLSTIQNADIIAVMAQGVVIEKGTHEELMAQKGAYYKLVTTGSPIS
How it was run: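 Inside-out membrane vesicles expressing BSEP. Transporter-specific taurocholate accumulation was measured across a range of test compound concentrations.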

TAK-875-treated patients = settings: cited from earlier work; for patients with ALT elevations > 3× ULN: clinical
human NTCP = target: T1, human NTCP (Homo sapiens, UniProt Q14973); assay: NTCP uptake transporter inhibition Ki determination in CHO cells; assay type: cell-based; settings: based on alpha >> 1, increasing Km, nearly constant Vmax
T1 sequence (Q14973 1-349): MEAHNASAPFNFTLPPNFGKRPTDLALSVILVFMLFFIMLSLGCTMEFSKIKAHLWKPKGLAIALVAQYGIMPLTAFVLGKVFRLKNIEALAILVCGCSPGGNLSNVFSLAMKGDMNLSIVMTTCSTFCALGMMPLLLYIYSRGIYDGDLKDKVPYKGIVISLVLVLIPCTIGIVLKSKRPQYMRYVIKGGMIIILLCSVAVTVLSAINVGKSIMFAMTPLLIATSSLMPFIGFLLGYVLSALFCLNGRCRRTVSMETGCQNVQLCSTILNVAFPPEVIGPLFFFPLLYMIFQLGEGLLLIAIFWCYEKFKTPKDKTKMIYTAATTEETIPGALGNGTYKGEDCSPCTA

[5] = rat; ref unpublished data; cited from earlier work
patients with T2D = settings: Phase II clinical trials, ref Kaku et al., 2015; cited from earlier work
HepG2 cells [6] = assay: In vitro ROS assay; assay type: cell-based, human; settings: nominal media concentrations up to 200 μM, 1 h or 24 h

SMILES | effect on oxygen consumption rate (OCR) [1] | compound-induced oxidative stress [2] | effect on OCR / basal respiration (HepG2 cells [3]) | effects on mitochondria (HepG2 cells [3]) | Ki [4] | mode of BSEP inhibition ([4]; based on alpha value, Km and Vmax trends) | BSEP alpha constant for inhibition ([4]; mixed-type inhibition model) | cases of serious liver injury, incidence (TAK-875-treated patients; clinical trials, ref Marcinak et al., 2018) | patients with ALT elevations > 3× ULN (TAK-875-treated patients; daily doses of 200 mg, ref unpublished data) | patients with ALT elevations > 3× ULN (TAK-875-treated patients; daily doses ranging from 25 to 50 mg, ref Marcinak et al., 2018) | cases of serious liver injury (TAK-875-treated patients; in 9139 TAK-875-treated patients, ref Marcinak et al., 2018) | mode of NTCP inhibition (human NTCP) | concentration in liver versus plasma [5] | effect on blood glucose levels and HbA1c (patients with T2D) | ROS production / oxidative stress (DHE fluorescence) (HepG2 cells [6])
Cc1cc(OCCCS(C)(=O)=O)cc(C)c1-c1cccc(COc2ccc3c(c2)OC[C@H]3CC(=O)O[C@@H]2O[C@H](C(=O)O)[C@@H](O)[C@H](O)[C@H]2O)c1 [TAK-875-Glu] | reduce the oxygen consumption rate (OCR) in a dose-dependent manner | no evidence of compound-induced oxidative stress was detected; also recorded: not found to be inducers of oxidative stress | no effect on basal respiration | negligible effects on mitochondria |  |  |  |  |  |  |  |  |  |  | 
Cc1cc(OCCCS(C)(=O)=O)cc(C)c1-c1cccc(COc2ccc3c(c2)OC[C@H]3CC(=O)O)c1 [TAK-875, fasiglifam] | reduce the oxygen consumption rate (OCR) in a dose-dependent manner | no evidence of compound-induced oxidative stress was detected; also recorded: not found to be inducers of oxidative stress | dose-dependent reduction in OCR |  | 17.2 µM | mixed | 2.172 | 0.03% | 4.0% | 2.8% | 3 cases | competitive | roughly equivalent | lowered blood glucose levels and glycated hemoglobin (HbA1c) | not observed
